Active and inactive are the calls of the source. The rule behind the calls is not given here.
Legend:
MDA-MB-231 = assay: Cytotoxicity against human MDA-MB-231 cells assessed as decrease in cell viability after 48 hrs by MTS assay; format: functional; conditions: MDA-MB-231, 48 h
In short: (§1)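 Cells grown at 37 °C, 5% CO2, with 10% FBS and penicillin/streptomycin: MDA-MB-231, JIMT1 and DU145 in DMEM, PC3 in F12K, BT474 in Hybricare, MiaPaCa2 in DMEM plus 2.5% horse serum. Cells (7500–9000/well) were plated for 24 h, then exposed to 0–20 µM for 48 h. MTS was added for 1–4 h and OD490 read, blank-subtracted, relative to vehicle. CC50 was read from plots; mean ± SD, six independent determinations.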

JIMT-1 = assay: Cytotoxicity against human JIMT1 cells assessed as decrease in cell viability after 48 hrs by MTS assay; format: functional; conditions: JIMT-1, 48 h; in short: as §1
BT-474 [1] = assay: Induction of disintegration of human BT474 cancer stem cell spheroids at 20 uM after 3 days by microscopic method; format: functional, cell-based
In short: (§2)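 BT474 stem-cell spheroids (ALDH1-sorted, formed over 6 days in Mammocult on ultra-low adhesion plates) exposed to 0, 7.5 or 20 µM for 3 days. Integrity was judged by light microscopy at ×10 against untreated spheroid wells.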

BT-474 [2] = assay: Cytotoxicity against human BT474 cells assessed as decrease in cell viability after 48 hrs by MTS assay; format: functional; conditions: BT-474, 48 h; in short: as §1
DU-145 = assay: Cytotoxicity against human DU145 cells assessed as decrease in cell viability after 48 hrs by MTS assay; format: functional; conditions: DU-145, 48 h; in short: as §1
PC-3 = assay: Cytotoxicity against human PC3 cells assessed as decrease in cell viability after 48 hrs by MTS assay; format: functional; conditions: PC-3, 48 h; in short: as §1
BT-474 [3] = assay: Cytotoxicity against human BT474 cancer stem cell spheroids assessed as cell viability at 20 uM after 3 days by MTS assay relative to control; conditions: BT-474, 72 h
BT-474 [4] = assay: Induction of disintegration of human BT474 cancer stem cell spheroids at 7.5 uM after 3 days by microscopic method; format: functional, cell-based; in short: as §2
MIA PaCa-2 = assay: Cytotoxicity against human MIAPaCa2 cells assessed as decrease in cell viability after 48 hrs by MTS assay; format: functional; conditions: MIA PaCa-2, 48 h; in short: as §1
BT-474 [5] = assay: Cytotoxicity against human BT474 cancer stem cell spheroids assessed as decrease in cell viability up to 20 uM after 3 days by MTS assay
BT-474 [6] = assay: Cytotoxicity against human BT474 cancer stem cell spheroids assessed as decrease in cell viability at 2 to 10 uM after 3 days by MTS assay
[7] = Chemical stability of compound in aqueous DMSO solution at pH 2 to 3 at 30 uM after 1 week; format: physicochemical; conditions: buffer, pH 2, 168 h
In short: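 Tested as the TFA salt at 30 µM in aqueous DMSO, pH 2-3, and held for at least one week.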

SMILES	CC50 (MDA-MB-231) [µM]	CC50 (JIMT-1) [µM]	Activity (BT-474 [1])	CC50 (BT-474 [2]) [µM]	CC50 (DU-145) [µM]	CC50 (PC-3) [µM]	viability at 20 µM (BT-474 [3]) [%]	Activity (BT-474 [4])	CC50 (MIA PaCa-2) [µM]	Activity (BT-474 [5])	Activity (BT-474 [6])	Stability [7]
CCCCCCCCCCCCCCCCOC[C@H](CO[C@@H]1O[C@H](CN)[C@@H](O)[C@H](O)[C@H]1NCCCN)OC	17.5	12.5	inactive	> 20	18.5	14.5	0	Active	14.5	–	–	–
NCCCCCCCCCCCCO[C@@H]1O[C@H](CN)[C@@H](O)[C@H](O)[C@H]1N	> 20	> 20	inactive	> 20	> 20	> 20	–	inactive	> 20	inactive	–	–
CCCCCCCCCCCCCCCCOC[C@@H](COC1O[C@H](CN)[C@@H](O)[C@H](O)[C@H]1N)OC (stereo not given in full)	–	–	–	–	–	–	–	–	–	–	Active	–
CCCCCCCCCCCCCCN [TETRADECYLAMINE]	–	27	inactive	–	16.5	24	–	inactive	18	inactive	–	–
CCCCCCCCCCCCCCCCOC[C@H](CO[C@@H]1O[C@H](CNCCCCCCCCCCCCNC(=O)CCCc2ccc(N(CCCl)CCCl)cc2)[C@@H](O)[C@H](O)[C@H]1N)OC.O=C(O)C(F)(F)F.O=C(O)C(F)(F)F	10.5	16	–	13	> 20	> 20	–	–	> 20	–	–	Stable
CC[C@@H](C(=O)[C@@H](C)[C@@H](O)[C@H](C)[C@@H]1O[C@@H]([C@@H](CC)C(=O)O)CC[C@@H]1C)[C@H]1O[C@]2(C=C[C@@H](O)[C@]3(CC[C@@](C)([C@H]4CC[C@](O)(CC)[C@H](C)O4)O3)O2)[C@H](C)C[C@@H]1C	–	–	Active	–	–	–	–	inactive	–	–	–	–
